From ChEMBL document CHEMBL1156517, “Targeting thyroid hormone receptor-beta agonists to the liver reduces cholesterol and triglycerides and improves the therapeutic index” (Proc Natl Acad Sci U S A, 2007)

Key:
Design in all cases: dose 5 mg/kg, route oral
Details in all cases: in vivo
[1] = Biodistribution in Sprague-Dawley rat large intestine C&W at 5 mg/kg, po after 3 hrs; assay type: ADME, organism-based
In short: (§1)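 Male SD rats (n = 4 per group) were dosed orally with [¹⁴C]-labelled prodrug at 5 mg/kg. Animals were killed 3 or 24 h after dosing. Harvested tissues, blood and plasma were processed and analysed directly for radioactivity by liquid scintillation counting.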

[2] = Biodistribution in Sprague-Dawley rat large intestine C&W at 5 mg/kg, po after 24 hrs; assay type: ADME, organism-based; in short: as §1
[3] = tested on: Brain; assay: Biodistribution in Sprague-Dawley rat brain at 5 mg/kg, po after 3 hrs; assay type: ADME, organism-based; in short: as §1
[4] = Biodistribution in Sprague-Dawley rat small intestine C&W at 5 mg/kg, po after 3 hrs; assay type: ADME, organism-based; in short: as §1
[5] = tested on: Liver; assay: Biodistribution in Sprague-Dawley rat liver at 5 mg/kg, po after 24 hrs; assay type: ADME, organism-based; in short: as §1
[6] = tested on: Prostate gland; assay: Biodistribution in Sprague-Dawley rat prostate at 5 mg/kg, po after 24 hrs; assay type: ADME, organism-based; in short: as §1
[7] = Biodistribution in Sprague-Dawley rat epididymal fat at 5 mg/kg, po after 24 hrs; assay type: ADME, organism-based, Adipose tissue; in short: as §1
[8] = tested on: Blood; assay: Biodistribution in Sprague-Dawley rat blood at 5 mg/kg, po after 24 hrs; assay type: ADME, organism-based; in short: as §1
[9] = Biodistribution in Sprague-Dawley rat small intestine at 5 mg/kg, po after 3 hrs; assay type: ADME, organism-based; in short: as §1
[10] = Biodistribution in Sprague-Dawley rat stomach C&W at 5 mg/kg, po after 24 hrs; assay type: ADME, organism-based
In short: (§2)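 Male SD rats (n = 4 per group) were given [¹⁴C]-labelled compound at 5 mg/kg per os. They were killed 3 and 24 h after dosing. Harvested tissues were processed and radioactivity was measured directly by liquid scintillation counting.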

[11] = tested on: Liver; assay: Biodistribution in Sprague-Dawley rat liver at 5 mg/kg, po after 3 hrs; assay type: ADME, organism-based; in short: as §1
[12] = tested on: Blood; assay: Biodistribution in Sprague-Dawley rat blood at 5 mg/kg, po after 3 hrs; assay type: ADME, organism-based; in short: as §1
[13] = tested on: Prostate gland; assay: Biodistribution in Sprague-Dawley rat prostate at 5 mg/kg, po after 3 hrs; assay type: ADME, organism-based; in short: as §1
[14] = Biodistribution in Sprague-Dawley rat femur bone at 5 mg/kg, po after 3 hrs; assay type: ADME, organism-based, Bone element; in short: as §1
[15] = Biodistribution in Sprague-Dawley rat pituitary gland at 5 mg/kg, po after 3 hrs; assay type: ADME, organism-based; in short: as §1
[16] = Biodistribution in Sprague-Dawley rat eyes at 5 mg/kg, po after 3 hrs; assay type: ADME, organism-based, Eye; in short: as §1
[17] = Biodistribution in Sprague-Dawley rat bone marrow at 5 mg/kg, po after 24 hrs; assay type: ADME, organism-based; in short: as §1
[18] = tested on: Zone of skin; assay: Biodistribution in Sprague-Dawley rat skin at 5 mg/kg, po after 24 hrs; assay type: ADME, organism-based; in short: as §1
[19] = tested on: Kidney; assay: Biodistribution in Sprague-Dawley rat kidney at 5 mg/kg, po after 3 hrs; assay type: ADME, organism-based; in short: as §1
[20] = Biodistribution in Sprague-Dawley rat small intestine at 5 mg/kg, po after 24 hrs; assay type: ADME, organism-based; in short: as §1
[21] = tested on: Thyroid gland; assay: Biodistribution in Sprague-Dawley rat thyroid at 5 mg/kg, po after 3 hrs; assay type: ADME, organism-based; in short: as §2
[22] = tested on: Heart; assay: Biodistribution in Sprague-Dawley rat heart at 5 mg/kg, po after 24 hrs; assay type: ADME, organism-based; in short: as §1
[23] = tested on: Plasma; assay: Biodistribution in Sprague-Dawley rat plasma at 5 mg/kg, po after 3 hrs; assay type: ADME, organism-based; in short: as §1
[24] = tested on: Pancreas; assay: Biodistribution in Sprague-Dawley rat pancreas at 5 mg/kg, po after 3 hrs; assay type: ADME, organism-based; in short: as §1
[25] = Biodistribution in Sprague-Dawley rat urinary bladder at 5 mg/kg, po after 24 hrs; assay type: ADME, organism-based; in short: as §2
[26] = Biodistribution in Sprague-Dawley rat eyes at 5 mg/kg, po after 24 hrs; assay type: ADME, organism-based, Eye; in short: as §1
[27] = tested on: Brain; assay: Biodistribution in Sprague-Dawley rat brain at 5 mg/kg, po after 24 hrs; assay type: ADME, organism-based; in short: as §1
[28] = tested on: Lung; assay: Biodistribution in Sprague-Dawley rat lung at 5 mg/kg, po after 3 hrs; assay type: ADME, organism-based; in short: as §1
[29] = tested on: Testes; assay: Biodistribution in Sprague-Dawley rat testes at 5 mg/kg, po after 3 hrs; assay type: ADME, organism-based, Testis; in short: as §2
[30] = tested on: Heart; assay: Biodistribution in Sprague-Dawley rat heart at 5 mg/kg, po after 3 hrs; assay type: ADME, organism-based; in short: as §1

Cc1cc(OCP2(=O)OCC[C@@H](c3cccc(Cl)c3)O2)cc([14CH3])c1Cc1ccc(O)c(C(C)C)c1 (stereo not given in full)
Drug uptake [1]: 4.68 nmol/g | Drug uptake [2]: 2.5 nmol/g | Drug uptake [3]: 0.03 nmol/g | Drug uptake [4]: 39.69 nmol/g | Drug uptake [5]: 3.67 nmol/g | Drug uptake [6]: 0.03 nmol/g | Drug uptake [7]: 0.55 nmol/g | Drug uptake [8]: 0.05 nmol/g | Drug uptake [9]: 28.56 nmol/g | Drug uptake [10]: 0.06 nmol/g | Drug uptake [11]: 6.67 nmol/g | Drug uptake [12]: 0.12 nmol/g | Drug uptake [13]: 0.12 nmol/g | Drug uptake [14]: 0.14 nmol/g | Drug uptake [15]: 0.09 nmol/g | Drug uptake [16]: 0.04 nmol/g | Drug uptake [17]: 0.01 nmol/g | Drug uptake [18]: 0.15 nmol/g | Drug uptake [19]: 0.48 nmol/g | Drug uptake [20]: 0.4 nmol/g | Drug uptake [21]: 0.2 nmol/g | Drug uptake [22]: 0.05 nmol/g | Drug uptake [23]: 0.15 nmol/g | Drug uptake [24]: 0.25 nmol/g | Drug uptake [25]: 0.05 nmol/g | Drug uptake [26]: 0.01 nmol/g | Drug uptake [27]: 0.01 nmol/g | Drug uptake [28]: 0.31 nmol/g | Drug uptake [29]: 0.03 nmol/g | Drug uptake [30]: 0.36 nmol/g
